Assay results published in ChEMBL document CHEMBL5357047, “The development of thymol-isatin hybrids as broad-spectrum antibacterial agents with potent anti-MRSA activity” (RSC Med Chem, 2024).
Values after ≈ are worked out from the molar mass of the structure shown.

Experiments:
[1] = system: Acinetobacter baumannii; assay: Antibacterial activity against clinically isolated Acinetobacter baumannii RBRJ027 assessed as inhibition of bacterial growth at 50 uM measured after 48 hrs by agar well diffusion method; assay type: functional; settings: read-out: IZ
[2] = system: Staphylococcus epidermidis; assay: Antibacterial activity against Staphylococcus epidermidis MTCC 435 assessed as inhibition of bacterial growth at 50 uM measured after 48 hrs by agar well diffusion method; assay type: functional; settings: read-out: IZ
[3] = system: Klebsiella pneumoniae; assay: Antibacterial activity against Klebsiella pneumoniae MTCC 109 assessed as inhibition of bacterial growth at 50 uM measured after 48 hrs by agar well diffusion method; assay type: functional; settings: read-out: IZ
[4] = system: Klebsiella pneumoniae; assay: Antibacterial activity against clinically isolated Klebsiella pneumoniae RBRJ019 assessed as inhibition of bacterial growth at 50 uM measured after 48 hrs by agar well diffusion method; assay type: functional; settings: read-out: IZ
[5] = system: Staphylococcus aureus; assay: Antibacterial activity against Staphylococcus aureus MTCC 740 assessed as inhibition of bacterial growth measured after 48 hrs by broth microdilution method; assay type: functional
[6] = system: Staphylococcus aureus; assay: Bactericidal activity against Staphylococcus aureus MTCC 740 assessed as inhibition of bacterial growth measured after 48 hrs by agar plate method; assay type: functional
Procedure, shortened: (§1)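 MBC: aliquots from microdilution wells without colour change subcultured on drug-free Mueller Hinton agar, 48 h at 37 °C aerobically. MBC is the lowest concentration with no visible growth. Triplicate.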

[7] = system: Pseudomonas aeruginosa; assay: Antibacterial activity against Pseudomonas aeruginosa MTCC 424 assessed as inhibition of bacterial growth at 50 uM measured after 48 hrs by agar well diffusion method; assay type: functional; settings: read-out: IZ
[8] = system: Staphylococcus aureus; assay: Antibacterial activity against Methicillin-resistant Staphylococcus aureus ATCC 33591 assessed as inhibition of bacterial growth measured after 48 hrs by broth microdilution method; assay type: functional
[9] = system: Escherichia coli; assay: Antibacterial activity against clinically isolated Escherichia coli RBRJ013 assessed as inhibition of bacterial growth at 50 uM measured after 48 hrs by agar well diffusion method; assay type: functional; settings: read-out: IZ
[10] = system: Klebsiella pneumoniae; assay: Antibacterial activity against clinically isolated Klebsiella pneumoniae RBRJ024 assessed as inhibition of bacterial growth at 50 uM measured after 48 hrs by agar well diffusion method; assay type: functional; settings: read-out: IZ
[11] = system: Staphylococcus aureus; assay: Bactericidal activity against clinically isolated Methicillin-resistant Staphylococcus aureus assessed as inhibition of bacterial growth measured after 48 hrs by agar plate method; assay type: functional
[12] = system: Escherichia coli; assay: Antibacterial activity against Escherichia coli MTCC 119 assessed as inhibition of bacterial growth at 50 uM measured after 48 hrs by agar well diffusion method; assay type: functional; settings: read-out: IZ
[13] = system: Enterococcus faecalis; assay: Antibacterial activity against clinically isolated Enterococcus faecalis RBRJ015 assessed as inhibition of bacterial growth at 50 uM measured after 48 hrs by agar well diffusion method; assay type: functional; settings: read-out: IZ
[14] = system: Staphylococcus aureus; assay: Antibacterial activity against clinically isolated Methicillin-resistant Staphylococcus aureus assessed as inhibition of bacterial growth measured after 48 hrs by broth microdilution method; assay type: functional
[15] = system: Escherichia coli; assay: Antibacterial activity against clinically isolated Escherichia coli RBRJ005 assessed as inhibition of bacterial growth at 50 uM measured after 48 hrs by agar well diffusion method; assay type: functional; settings: read-out: IZ
[16] = system: Staphylococcus aureus; assay: Antibacterial activity against Staphylococcus aureus MTCC 740 assessed as inhibition of bacterial growth at 50 uM measured after 48 hrs by agar well diffusion method; assay type: functional; settings: read-out: IZ
[17] = system: Staphylococcus aureus; assay: Antibacterial activity against clinically isolated Staphylococcus aureus RBRJ010 assessed as inhibition of bacterial growth at 50 uM measured after 48 hrs by agar well diffusion method; assay type: functional; settings: read-out: IZ
[18] = system: Staphylococcus aureus; assay: Antibacterial activity against Methicillin-resistant Staphylococcus aureus ATCC 33591 assessed as inhibition of bacterial growth at 50 uM measured after 48 hrs by agar well diffusion method; assay type: functional; settings: read-out: IZ
Procedure, shortened: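 Agar well diffusion on Mueller Hinton agar seeded with bacteria at 0.5 McFarland. […] Incubated 48 h at 37 °C aerobically; zone of inhibition diameter (mm) measured. Triplicate.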

[19] = system: Enterococcus faecalis; assay: Antibacterial activity against Enterococcus faecalis MTCC 439 assessed as inhibition of bacterial growth at 50 uM measured after 48 hrs by agar well diffusion method; assay type: functional; settings: read-out: IZ
[20] = system: Staphylococcus aureus; assay: Bactericidal activity against Methicillin-resistant Staphylococcus aureus ATCC 33591 assessed as inhibition of bacterial growth measured after 48 hrs by agar plate method; assay type: functional; procedure, shortened: as §1
[21] = system: Staphylococcus aureus; assay: Antibacterial activity against clinically isolated Methicillin-resistant Staphylococcus aureus assessed as inhibition of bacterial growth at 50 uM measured after 48 hrs by agar well diffusion method; assay type: functional; settings: read-out: IZ
[22] = system: Enterobacter cloacae; assay: Antibacterial activity against clinically isolated Enterobacter cloacae RBRJ017 assessed as inhibition of bacterial growth at 50 uM measured after 48 hrs by agar well diffusion method; assay type: functional; settings: read-out: IZ
[23] = system: Staphylococcus aureus; assay: Bactericidal activity against clinically isolated Staphylococcus aureus RBRJ010 assessed as inhibition of bacterial growth measured after 48 hrs by agar plate method; assay type: functional
Procedure, shortened: (§2)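 MBC: 10 μL from wells showing no INT colour change after broth microdilution subcultured on drug-free Mueller Hinton agar, 48 h at 37 °C aerobically; lowest concentration with no visible growth taken as MBC (μM). Triplicate.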

[24] = system: Staphylococcus aureus; assay: Antibacterial activity against clinically isolated Staphylococcus aureus RBRJ010 assessed as inhibition of bacterial growth measured after 48 hrs by broth microdilution method; assay type: functional
[25] = Cytotoxicity against mouse L929 cells assessed as reduction in cell viability measured after 72 hrs by MTT assay; assay type: toxicity, cell-based
Procedure, shortened: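 L929 cells (ATCC) grown in DMEM with 10% FBS and penicillin/streptomycin at 37 °C, 5% CO2; seeded at 5 × 10^3 cells per well and exposed to serial dilutions for 72 h, paclitaxel as positive control. MTT (5 mg mL−1), formazan dissolved in DMSO, absorbance at 490 nm; viability relative to control after blank subtraction; IC50 in μM.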

[26] = Selectivity index, ratio of IC50 for cytotoxicity against mouse L929 cells to MIC for antibacterial activity against clinically isolated Methicillin-resistant Staphylococcus aureus; assay type: toxicity, cell-based; settings: read-out: Selectivity Index
[27] = system: Staphylococcus epidermidis; assay: Antibacterial activity against Staphylococcus epidermidis MTCC 435 assessed as inhibition of bacterial growth measured after 48 hrs by broth microdilution method; assay type: functional
[28] = system: Staphylococcus epidermidis; assay: Bactericidal activity against Staphylococcus epidermidis MTCC 435 assessed as inhibition of bacterial growth measured after 48 hrs by agar plate method; assay type: functional; procedure, shortened: as §2
[29] = target: T1, 4,4'-diapophytoene synthase (Staphylococcus aureus, UniProt A9JQL9); assay: Inhibition of Staphylococcus aureus CrtM
T1 sequence (A9JQL9 whole entry): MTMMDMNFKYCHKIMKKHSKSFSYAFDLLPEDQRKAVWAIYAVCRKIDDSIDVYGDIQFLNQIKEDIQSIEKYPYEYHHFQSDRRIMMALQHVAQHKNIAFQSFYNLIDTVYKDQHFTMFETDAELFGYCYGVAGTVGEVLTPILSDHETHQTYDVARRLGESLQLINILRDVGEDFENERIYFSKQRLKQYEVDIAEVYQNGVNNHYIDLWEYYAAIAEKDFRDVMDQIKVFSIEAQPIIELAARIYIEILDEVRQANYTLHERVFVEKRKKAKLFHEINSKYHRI

Structure (SMILES) | zone of inhibition at 50 µM [1] | zone of inhibition at 50 µM [2] | zone of inhibition at 50 µM [3] | zone of inhibition at 50 µM [4] | MIC [5] | MBC [6] | zone of inhibition at 50 µM [7] | zone of inhibition at 50 µM [9] | zone of inhibition at 50 µM [10] | MBC [11] | zone of inhibition at 50 µM [12] | zone of inhibition at 50 µM [13] | MIC [14] | zone of inhibition at 50 µM [15] | zone of inhibition at 50 µM [16] | zone of inhibition at 50 µM [17] | zone of inhibition at 50 µM [18] | zone of inhibition at 50 µM [19] | zone of inhibition at 50 µM [21] | zone of inhibition at 50 µM [22] | further results
Cc1ccc(C(C)C)c(OCc2cn(CCCN3C(=O)C(=O)c4cc(Br)ccc43)nn2)c1 | 11.2 mm | 17.2 mm | 14.3 mm | 13.2 mm | 31.2 µM (≈ 15.5 µg/mL) | 62.5 µM (≈ 31.1 µg/mL) | 11.4 mm | 15.5 mm | 13.3 mm | 62.5 µM (≈ 31.1 µg/mL) | 14.1 mm | 12.2 mm | 31.2 µM (≈ 15.5 µg/mL) | 15.4 mm | 21.2 mm | 19.3 mm | 21.5 mm | 12.1 mm | 21.2 mm | 14.2 mm | MIC [8]: 62.5 µM (≈ 31.1 µg/mL); MBC [20]: 125 µM (≈ 62.2 µg/mL)
Cc1ccc(C(C)C)c(OCc2cn(CCCN3C(=O)C(=O)c4cc(I)ccc43)nn2)c1 | 11.5 mm | 14.2 mm | 12.3 mm | 11.3 mm | 31.2 µM (≈ 17 µg/mL) | 125 µM (≈ 68 µg/mL) | 11.6 mm | 11.2 mm | 12.7 mm | 125 µM (≈ 68 µg/mL) | 13.2 mm | 11.1 mm | 62.5 µM (≈ 34 µg/mL) | 12.3 mm | 20.2 mm | 19 mm | 20.5 mm | 11.7 mm | 20.2 mm | 13.7 mm | MIC [8]: 62.5 µM (≈ 34 µg/mL); MBC [20]: 125 µM (≈ 68 µg/mL)
Cc1ccc(C(C)C)c(OCc2cn(CCN3C(=O)C(=O)c4cc(C)ccc43)nn2)c1 | 12.7 mm | 19.6 mm | 16.6 mm | 15.4 mm | – | – | 11.3 mm | 11.4 mm | 15.7 mm | – | 17.1 mm | 16.3 mm | – | 12.7 mm | 18.2 mm | 21.2 mm | 16 mm | 14.3 mm | 16.2 mm | 14.2 mm | MBC [23]: 62.5 µM (≈ 26.2 µg/mL); MIC [24]: 31.2 µM (≈ 13.1 µg/mL)
Cc1ccc(C(C)C)c(OCc2cn(CCCN3C(=O)C(=O)c4cc(F)ccc43)nn2)c1 | 14.7 mm | 16.2 mm | 15.2 mm | 15.4 mm | 7.8 µM (≈ 3.4 µg/mL) | 15.6 µM (≈ 6.81 µg/mL) | 16 mm | 16.2 mm | 14.3 mm | 31.2 µM (≈ 13.6 µg/mL) | 15.2 mm | 15.3 mm | 15.6 µM (≈ 6.81 µg/mL) | 16.2 mm | 24.1 mm | 23.2 mm | 20.3 mm | 16.4 mm | 22.2 mm | 15.3 mm | MIC [8]: 62.5 µM (≈ 27.3 µg/mL); IC50 at 72 h [25]: 31.2 µM; MBC [23]: 15.6 µM (≈ 6.81 µg/mL); selectivity ratio [26]: 2; MBC [20]: 125 µM (≈ 54.6 µg/mL); MIC [24]: 7.8 µM (≈ 3.4 µg/mL)
Cc1ccc(C(C)C)c(OCc2cn(CCN3C(=O)C(=O)c4ccccc43)nn2)c1 | 13.3 mm | 22.7 mm | 18.3 mm | 16.4 mm | 62.5 µM (≈ 25.3 µg/mL) | 125 µM (≈ 50.6 µg/mL) | 18.2 mm | 14.4 mm | 16.5 mm | 125 µM (≈ 50.6 µg/mL) | 18.6 mm | 18.3 mm | 62.5 µM (≈ 25.3 µg/mL) | 15.2 mm | 20.2 mm | 22.2 mm | 18.2 mm | 15.4 mm | 20.2 mm | 16.5 mm | MIC [27]: 15.6 µM (≈ 6.31 µg/mL); IC50 at 72 h [25]: 250 µM; MBC [23]: 31.2 µM (≈ 12.6 µg/mL); MBC [28]: 31.2 µM (≈ 12.6 µg/mL); selectivity ratio [26]: 4; MIC [24]: 15.6 µM (≈ 6.31 µg/mL)
O=P(O)(O)C(CCCc1ccc(-c2ccccc2)cc1)P(=O)(O)O | – | – | – | – | – | – | – | – | – | – | – | – | – | – | – | – | – | – | – | – | Ki [29]: 0.0002 µM
